One molecule from ChEMBL document CHEMBL1136847, “Syntheses and potential anti-prostate cancer activities of ionone-based chalcones” (Bioorg Med Chem Lett, 2009) can be followed below.

In general, IC50 refers to the midpoint of a concentration-inhibition curve. Low readings indicate greater potency in that assay, high ones weaker potency in that assay.

In one assay the test system is CWR22R. In words: Cytotoxicity against human 22Rv1 cells with H874Y AR mutant after 72 hrs by MTT assay. Format: functional, cell-based. The note with it: 22Rv1, 72 h. An outline of the steps:
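Cells seeded at 6000–7000 per well in RPMI 1640 with 10% FBS, penicillin and streptomycin, left overnight, then exposed to a range of concentrations from DMSO stock (final DMSO 0.5%) for 72 h. MTT added for a further 2 h and formazan from viable cells read. IC50 taken from survival curves, 50% inhibition relative to 0.5% DMSO control; top concentration 150 µM.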
(In general: Tetrazolium dyes change colour on reduction, which living cells bring about.)

In assay [1] the test system is T1, Androgen receptor (Homo sapiens), P10275 [W742C].
T1 sequence (whole entry): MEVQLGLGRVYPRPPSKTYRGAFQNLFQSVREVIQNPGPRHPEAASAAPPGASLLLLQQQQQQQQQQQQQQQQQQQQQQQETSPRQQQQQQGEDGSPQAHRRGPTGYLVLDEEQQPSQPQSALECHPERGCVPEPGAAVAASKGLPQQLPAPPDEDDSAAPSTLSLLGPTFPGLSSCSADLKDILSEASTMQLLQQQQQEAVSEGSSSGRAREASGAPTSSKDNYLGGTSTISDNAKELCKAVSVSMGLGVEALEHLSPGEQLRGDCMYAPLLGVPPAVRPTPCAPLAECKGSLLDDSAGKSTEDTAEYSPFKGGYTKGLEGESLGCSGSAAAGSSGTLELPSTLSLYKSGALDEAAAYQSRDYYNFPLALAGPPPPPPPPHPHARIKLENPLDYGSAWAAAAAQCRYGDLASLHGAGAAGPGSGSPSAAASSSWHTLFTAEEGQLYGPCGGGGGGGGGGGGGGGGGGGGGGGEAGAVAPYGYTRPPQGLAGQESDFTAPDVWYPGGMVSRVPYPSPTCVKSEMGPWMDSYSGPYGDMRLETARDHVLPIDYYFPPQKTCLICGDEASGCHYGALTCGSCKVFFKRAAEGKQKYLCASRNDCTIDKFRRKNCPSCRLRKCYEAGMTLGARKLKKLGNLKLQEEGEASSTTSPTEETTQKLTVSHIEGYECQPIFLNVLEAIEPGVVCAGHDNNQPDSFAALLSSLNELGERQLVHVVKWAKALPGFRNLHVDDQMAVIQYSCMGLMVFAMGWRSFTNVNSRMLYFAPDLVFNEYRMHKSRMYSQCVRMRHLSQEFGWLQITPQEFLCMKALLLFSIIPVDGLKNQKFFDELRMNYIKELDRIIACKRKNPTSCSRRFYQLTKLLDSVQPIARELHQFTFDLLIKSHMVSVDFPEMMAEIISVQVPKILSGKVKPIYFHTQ
In words: Antagonist activity at androgen receptor W741C mutant in human PC3 cells transiently transfected with pCMV-MMTV-Luc assessed as suppression of DHT-induced receptor transactivation. Format: functional, cell-based. The note with it: PC-3. In outline: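 PC-3 cells seeded 24 h before co-transfection with MMTV-luciferase reporter (100 ng), the wild-type, T877A, W741C or H874Y AR plasmid (10 ng) and Renilla null luciferase (10 ng) using Lipofectamine 2000. Medium switched after 5 h to phenol red-free RPMI 1640 with 10% charcoal-stripped FBS. After 16 h, 0.1 nM DHT ± compound (0.1, 1.0 µM) for 24 h. Dual-luciferase read-out, Renilla-standardized, normalized to DHT alone (100%).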

`CC1=C(/C=C/C(=O)/C=C/c2cccc(C(F)(F)F)c2)C(C)(C)CCC1O` (configuration not stated) came in with a half-maximal inhibitory concentration (IC50) in the assay on CWR22R of 1700 nM. The Activity entry in assay [1] is “Dose-dependent effect”.
